Results taken from ChEMBL document CHEMBL1151705, “Novel azalides derived from 16-membered macrolides. Part II: Isolation of the linear 9-formylcarboxylic acid and its sequential macrocyclization with an amino alcohol or an azidoamine” (2008).
Converted amounts (≈) assume the structure as drawn.

How the values were obtained:
Type in all cases: functional
Streptococcus pneumoniae [1] = experiment: Antimicrobial activity against Streptococcus pneumoniae 8 expressing inducible ermB after 20 hrs by agar dilution method
Procedure, shortened: (§1)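 Streptococci, H. influenzae and M. catarrhalis were precultured on blood agar plates. Suspensions of about 10⁶ CFU/ml were inoculated onto sensitivity disk agar supplemented with 5% horse blood and incubated at 37 °C for 20 h. MIC was read as the lowest drug concentration with no visible growth.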

Streptococcus pneumoniae [2] = experiment: Antimicrobial activity against Streptococcus pneumoniae 9 expressing mefA after 20 hrs by agar dilution method; settings: Streptococcus pneumoniae, 20 h; read-out: MIC; procedure, shortened: as §1
Streptococcus pneumoniae [3] = experiment: Antimicrobial activity against Streptococcus pneumoniae 10 expressing mefA after 20 hrs by agar dilution method; settings: Streptococcus pneumoniae, 20 h; read-out: MIC; procedure, shortened: as §1
Streptococcus pyogenes [4] = experiment: Antimicrobial activity against drug-susceptible Streptococcus pyogenes 1 after 20 hrs by agar dilution method; settings: Streptococcus pyogenes, 20 h; read-out: MIC; procedure, shortened: as §1
Streptococcus pyogenes [5] = experiment: Antimicrobial activity against Streptococcus pyogenes 2 constitutively expressing ermB after 20 hrs by agar dilution method; procedure, shortened: as §1
Streptococcus pyogenes [6] = experiment: Antimicrobial activity against Streptococcus pyogenes 3 expressing mefA after 20 hrs by agar dilution method; settings: Streptococcus pyogenes, 20 h; read-out: MIC; procedure, shortened: as §1
Moraxella catarrhalis [7] = experiment: Antimicrobial activity against drug-susceptible Moraxella catarrhalis 1 after 20 hrs by agar dilution method; procedure, shortened: as §1
Moraxella catarrhalis [8] = experiment: Antimicrobial activity against drug-susceptible Moraxella catarrhalis 2 after 20 hrs by agar dilution method; settings: Moraxella catarrhalis, 20 h; read-out: MIC; procedure, shortened: as §1
Haemophilus influenzae [9] = experiment: Antimicrobial activity against drug-susceptible Haemophilus influenzae 1 after 20 hrs by agar dilution method; settings: Haemophilus influenzae, 20 h; read-out: MIC; procedure, shortened: as §1
Haemophilus influenzae [10] = experiment: Antimicrobial activity against drug-susceptible Haemophilus influenzae 2 after 20 hrs by agar dilution method; settings: Haemophilus influenzae, 20 h; read-out: MIC; procedure, shortened: as §1
Haemophilus influenzae [11] = experiment: Antimicrobial activity against drug-susceptible Haemophilus influenzae 3 after 20 hrs by agar dilution method; settings: Haemophilus influenzae, 20 h; read-out: MIC; procedure, shortened: as §1
Haemophilus influenzae [12] = experiment: Antimicrobial activity against drug-susceptible Haemophilus influenzae 4 after 20 hrs by agar dilution method; settings: Haemophilus influenzae, 20 h; read-out: MIC; procedure, shortened: as §1
Staphylococcus aureus [13] = experiment: Antimicrobial activity against drug-susceptible Staphylococcus aureus 209P JC-1 after 20 hrs by agar dilution method; settings: Staphylococcus aureus, 209P, 20 h; read-out: MIC
Procedure, shortened: (§2)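 Agar dilution MIC. S. aureus seed culture was grown in sensitivity test broth. Cell suspension (about 10⁶ CFU/ml) was inoculated onto sensitivity disk agar with 5% horse blood and incubated at 37 °C for 20 h. MIC was the lowest drug concentration that prevented visible growth.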

Staphylococcus aureus [14] = experiment: Antimicrobial activity against drug-susceptible Staphylococcus aureus 2 after 20 hrs by agar dilution method; settings: Staphylococcus aureus, 20 h; read-out: MIC; procedure, shortened: as §2
Staphylococcus aureus [15] = experiment: Antimicrobial activity against drug-susceptible Staphylococcus aureus 3 after 20 hrs by agar dilution method; settings: Staphylococcus aureus, 20 h; read-out: MIC; procedure, shortened: as §2
Staphylococcus aureus [16] = experiment: Antimicrobial activity against Staphylococcus aureus 4 constitutively expressing ermA after 20 hrs by agar dilution method; procedure, shortened: as §2
Staphylococcus aureus [17] = experiment: Antimicrobial activity against Staphylococcus aureus 5 expressing inducible ermB after 20 hrs by agar dilution method; settings: Staphylococcus aureus, 20 h; read-out: MIC; procedure, shortened: as §2
Streptococcus pneumoniae [18] = experiment: Antimicrobial activity against drug-susceptible Streptococcus pneumoniae DP1 Type1 after 20 hrs by agar dilution method; settings: Streptococcus pneumoniae, 20 h; read-out: MIC; procedure, shortened: as §1
Streptococcus pneumoniae [19] = experiment: Antimicrobial activity against drug-susceptible Streptococcus pneumoniae 2 after 20 hrs by agar dilution method; settings: Streptococcus pneumoniae, 20 h; read-out: MIC; procedure, shortened: as §1
Streptococcus pneumoniae [20] = experiment: Antimicrobial activity against drug-susceptible Streptococcus pneumoniae 3 after 20 hrs by agar dilution method; settings: Streptococcus pneumoniae, 20 h; read-out: MIC; procedure, shortened: as §1
Streptococcus pneumoniae [21] = experiment: Antimicrobial activity against Streptococcus pneumoniae 4 constitutively expressing ermB after 20 hrs by agar dilution method; settings: Streptococcus pneumoniae, 20 h; read-out: MIC; procedure, shortened: as §1
Streptococcus pneumoniae [22] = experiment: Antimicrobial activity against Streptococcus pneumoniae 5 constitutively expressing ermB/mefA after 20 hrs by agar dilution method; settings: Streptococcus pneumoniae, 20 h; read-out: MIC; procedure, shortened: as §1
Streptococcus pneumoniae [23] = experiment: Antimicrobial activity against Streptococcus pneumoniae 6 constitutively expressing ermB after 20 hrs by agar dilution method; settings: Streptococcus pneumoniae, 20 h; read-out: MIC; procedure, shortened: as §1
Streptococcus pneumoniae [24] = experiment: Antimicrobial activity against Streptococcus pneumoniae 7 expressing inducible ermB after 20 hrs by agar dilution method; settings: Streptococcus pneumoniae, 20 h; read-out: MIC; procedure, shortened: as §1
Staphylococcus aureus [25] = experiment: Antimicrobial activity against Staphylococcus aureus 6 expressing inducible ermB after 20 hrs by agar dilution method; procedure, shortened: as §2
[26] = Streptococcus pneumoniae, 20 h, read-out: MIC
[27] = Moraxella catarrhalis, 20 h, read-out: MIC

With CCOC(=O)[C@H]1[C@H](C)O[C@@H](O[C@H]2[C@H](N(C)C)[C@@H](O)[C@H](O[C@H]3[C@@H](CC=O)C[C@@H](C)[C@@H](O)CN(C)CCC[C@H](C/C=C/c4cnc5ccccc5c4)OC(=O)C[C@@H](OC(=O)CC)[C@@H]3OC)O[C@@H]2C)C[C@@]1(C)O the MIC (Streptococcus pneumoniae [1]; [26]) was 8 µg/mL (≈ 8.11 µM), the MIC (Streptococcus pneumoniae [2]) was 0.06 µg/mL (≈ 0.0608 µM) and the MIC (Streptococcus pneumoniae [3]) was 0.03 µg/mL (≈ 0.0304 µM). The MIC (Streptococcus pyogenes [4]) was 0.06 µg/mL (≈ 0.0608 µM), the MIC (Streptococcus pyogenes [5]) was > 128 µg/mL and the MIC (Streptococcus pyogenes [6]) was 0.5 µg/mL (≈ 0.507 µM). The MIC (Moraxella catarrhalis [7]; [27]) was 1 µg/mL (≈ 1.01 µM), the MIC (Moraxella catarrhalis [8]) was 1 µg/mL (≈ 1.01 µM) and the MIC (Haemophilus influenzae [9]) was 32 µg/mL (≈ 32.4 µM). It also gave an MIC (Haemophilus influenzae [10]) of 2 µg/mL (≈ 2.03 µM), an MIC (Haemophilus influenzae [11]) of 8 µg/mL (≈ 8.11 µM) and an MIC (Haemophilus influenzae [12]) of 8 µg/mL (≈ 8.11 µM). The MIC (Staphylococcus aureus [13]) was 0.5 µg/mL (≈ 0.507 µM), the MIC (Staphylococcus aureus [14]) was 1 µg/mL (≈ 1.01 µM) and the MIC (Staphylococcus aureus [15]) was 0.25 µg/mL (≈ 0.253 µM). For the same molecule, the MIC (Staphylococcus aureus [16]) was > 128 µg/mL, the MIC (Staphylococcus aureus [17]) was 0.25 µg/mL (≈ 0.253 µM) and the MIC (Streptococcus pneumoniae [18]) was 0.015 µg/mL (≈ 0.0152 µM). For the same molecule, the MIC (Streptococcus pneumoniae [19]) was 0.03 µg/mL (≈ 0.0304 µM), the MIC (Streptococcus pneumoniae [20]) was 0.03 µg/mL (≈ 0.0304 µM) and the MIC (Streptococcus pneumoniae [21]) was 128 µg/mL (≈ 130 µM). It also gave an MIC (Streptococcus pneumoniae [22]) of 128 µg/mL (≈ 130 µM), an MIC (Streptococcus pneumoniae [23]) of 128 µg/mL (≈ 130 µM) and an MIC (Streptococcus pneumoniae [24]) of 8 µg/mL (≈ 8.11 µM). For the same molecule, the MIC (Staphylococcus aureus [25]) was 0.5 µg/mL (≈ 0.507 µM).

CCOC(=O)[C@H]1[C@H](C)O[C@@H](O[C@H]2[C@H](N(C)C)[C@@H](O)[C@H](O[C@H]3[C@@H](CC=O)C[C@@H](C)[C@@H](O)CN(C)CCC[C@H](C/C=C/c4ccc5ncccc5c4)OC(=O)C[C@@H](OC(=O)CC)[C@@H]3OC)O[C@@H]2C)C[C@@]1(C)O was tested, and the MIC (Streptococcus pneumoniae [1]; [26]) was 8 µg/mL (≈ 8.11 µM), the MIC (Streptococcus pneumoniae [2]) was 0.03 µg/mL (≈ 0.0304 µM) and the MIC (Streptococcus pneumoniae [3]) was 0.03 µg/mL (≈ 0.0304 µM). For the same molecule, the MIC (Streptococcus pyogenes [4]) was 0.06 µg/mL (≈ 0.0608 µM), the MIC (Streptococcus pyogenes [5]) was > 128 µg/mL and the MIC (Streptococcus pyogenes [6]) was 0.25 µg/mL (≈ 0.253 µM). It also gave an MIC (Moraxella catarrhalis [7]; [27]) of 1 µg/mL (≈ 1.01 µM), an MIC (Moraxella catarrhalis [8]) of 1 µg/mL (≈ 1.01 µM) and an MIC (Haemophilus influenzae [9]) of 32 µg/mL (≈ 32.4 µM). It also gave an MIC (Haemophilus influenzae [10]) of 4 µg/mL (≈ 4.06 µM), an MIC (Haemophilus influenzae [11]) of 8 µg/mL (≈ 8.11 µM) and an MIC (Haemophilus influenzae [12]) of 8 µg/mL (≈ 8.11 µM). The MIC (Staphylococcus aureus [13]) was 0.25 µg/mL (≈ 0.253 µM), the MIC (Staphylococcus aureus [14]) was 0.5 µg/mL (≈ 0.507 µM) and the MIC (Staphylococcus aureus [15]) was 0.25 µg/mL (≈ 0.253 µM). The MIC (Staphylococcus aureus [16]) was > 128 µg/mL, the MIC (Staphylococcus aureus [17]) was 0.25 µg/mL (≈ 0.253 µM) and the MIC (Streptococcus pneumoniae [18]) was 0.015 µg/mL (≈ 0.0152 µM). The MIC (Streptococcus pneumoniae [19]) was 0.03 µg/mL (≈ 0.0304 µM), the MIC (Streptococcus pneumoniae [20]) was 0.015 µg/mL (≈ 0.0152 µM) and the MIC (Streptococcus pneumoniae [21]) was > 128 µg/mL. The MIC (Streptococcus pneumoniae [22]) was > 128 µg/mL, the MIC (Streptococcus pneumoniae [23]) was > 128 µg/mL and the MIC (Streptococcus pneumoniae [24]) was 8 µg/mL (≈ 8.11 µM). For the same molecule, the MIC (Staphylococcus aureus [25]) was 0.25 µg/mL (≈ 0.253 µM).

CCOC(=O)[C@H]1[C@H](C)O[C@@H](O[C@H]2[C@H](N(C)C)[C@@H](O)[C@H](O[C@H]3[C@@H](CC=O)C[C@@H](C)[C@@H](O)CN(C)CCC(CCCc4cnc5ccccc5c4)NC(=O)C[C@@H](OC(=O)CC)[C@@H]3OC)O[C@@H]2C)C[C@@]1(C)O (mixture of isomers) was tested, and the MIC (Streptococcus pneumoniae [1]) was 64 µg/mL, the MIC (Streptococcus pneumoniae [2]) was 0.06 µg/mL and the MIC (Streptococcus pneumoniae [3]) was 0.06 µg/mL. The MIC (Streptococcus pyogenes [4]) was 0.13 µg/mL, the MIC (Streptococcus pyogenes [5]) was > 128 µg/mL and the MIC (Streptococcus pyogenes [6]) was 0.5 µg/mL. It also gave an MIC (Moraxella catarrhalis [7]) of 2 µg/mL, an MIC (Moraxella catarrhalis [8]) of 2 µg/mL and an MIC (Haemophilus influenzae [9]) of 32 µg/mL. For the same molecule, the MIC (Haemophilus influenzae [10]) was 1 µg/mL, the MIC (Haemophilus influenzae [11]) was 8 µg/mL and the MIC (Haemophilus influenzae [12]) was 16 µg/mL. It also gave an MIC (Staphylococcus aureus [13]) of 0.5 µg/mL, an MIC (Staphylococcus aureus [14]) of 1 µg/mL and an MIC (Staphylococcus aureus [15]) of 0.25 µg/mL. The MIC (Staphylococcus aureus [16]) was > 128 µg/mL, the MIC (Staphylococcus aureus [17]) was 0.5 µg/mL and the MIC (Streptococcus pneumoniae [18]) was 0.03 µg/mL. The MIC (Streptococcus pneumoniae [19]) was 0.06 µg/mL, the MIC (Streptococcus pneumoniae [20]) was 0.06 µg/mL and the MIC (Streptococcus pneumoniae [21]) was > 128 µg/mL. The MIC (Streptococcus pneumoniae [22]) was > 128 µg/mL, the MIC (Streptococcus pneumoniae [23]) was > 128 µg/mL and the MIC (Streptococcus pneumoniae [24]) was 16 µg/mL. For the same molecule, the MIC (Staphylococcus aureus [25]) was 0.5 µg/mL.
